# In ChEMBL document CHEMBL2169806, “Design, synthesis, and pharmacological evaluation of N-acylhydrazones and novel conformationally constrained compounds as selective and potent orally active phosphodiesterase-4 inhibitors” (J Med Chem, 2012):
# Tested on: PBMC
# Experiment: Antiinflammatory activity in human PBMC assessed as inhibition of LPS-induced TNFalpha production at 10 uM after 24 hrs by ELISA relative to control
# Assay type: functional
# Conditions: not given
row,SMILES,inhibition at 10 µM
1,COc1ccc(C2=NNC(=O)c3ccccc3C2)cc1OC,14%
2,COc1ccc(C2=NN(C)C(=O)c3ccccc3C2)cc1OC,20%
3,COc1ccc(/C=N/N(C)C(=O)c2ccc3c(c2)OCO3)cc1OC,90%

# Tested on: Mus musculus
# Experiment: Antiinflammatory activity in A/J mouse assessed as inhibition of LPS-induced airway elastance provoked by methacholine at 3 mg/kg, po administered 1 hr prior to LPS-challenge measured after 18 hrs relative to vehicle-treated control
# Assay type: functional
# Conditions: not given
row,SMILES,inhibition in vivo at 3 mg/kg
1,COc1ccc([C@]2(C#N)CC[C@@H](C(=O)O)CC2)cc1OC1CCCC1 [CILOMILAST],93%

# Target: cGMP-dependent 3',5'-cyclic phosphodiesterase (Homo sapiens, UniProt O00408)
# Sequence (O00408 whole entry): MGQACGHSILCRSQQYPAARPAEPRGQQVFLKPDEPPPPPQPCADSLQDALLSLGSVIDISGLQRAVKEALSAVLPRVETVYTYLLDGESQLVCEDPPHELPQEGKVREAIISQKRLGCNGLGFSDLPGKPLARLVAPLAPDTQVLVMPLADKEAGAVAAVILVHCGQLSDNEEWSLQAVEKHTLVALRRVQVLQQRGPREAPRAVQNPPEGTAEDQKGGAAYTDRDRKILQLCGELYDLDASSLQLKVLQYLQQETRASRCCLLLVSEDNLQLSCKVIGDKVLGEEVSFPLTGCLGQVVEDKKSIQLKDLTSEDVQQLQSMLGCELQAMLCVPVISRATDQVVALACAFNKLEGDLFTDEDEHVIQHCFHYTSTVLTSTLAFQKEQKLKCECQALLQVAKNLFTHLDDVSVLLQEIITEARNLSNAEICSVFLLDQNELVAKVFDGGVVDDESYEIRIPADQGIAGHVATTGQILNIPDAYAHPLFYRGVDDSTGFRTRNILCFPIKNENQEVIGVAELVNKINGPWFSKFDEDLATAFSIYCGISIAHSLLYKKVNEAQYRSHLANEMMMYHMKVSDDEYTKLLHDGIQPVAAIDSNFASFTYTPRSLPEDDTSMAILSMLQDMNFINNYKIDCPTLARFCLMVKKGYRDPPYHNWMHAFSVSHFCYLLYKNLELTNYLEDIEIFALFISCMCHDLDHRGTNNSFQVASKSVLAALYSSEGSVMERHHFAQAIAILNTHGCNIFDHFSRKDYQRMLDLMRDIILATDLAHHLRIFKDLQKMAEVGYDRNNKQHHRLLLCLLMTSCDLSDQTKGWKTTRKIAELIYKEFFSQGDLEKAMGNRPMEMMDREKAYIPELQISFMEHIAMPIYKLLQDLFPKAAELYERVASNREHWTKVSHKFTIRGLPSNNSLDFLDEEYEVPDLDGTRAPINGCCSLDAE
# Experiment: Inhibition of human PDE2 using [3H]cAMP as substrate at 10 uM
# Conditions: not given
row,SMILES,inhibition
1,COc1ccc(/C=N/N(C)C(=O)c2ccc3c(c2)OCO3)cc1OC,4%

# Tested on: Mus musculus
# Experiment: Antiinflammatory activity in A/J mouse assessed as inhibition of leukocyte accumulation in bronchoalveolar space at 100 umol/kg, po administered 1 hr prior to LPS-challenge measured after 18 hrs relative to vehicle-treated control
# Assay type: functional
# Conditions: Lung
row,SMILES,inhibition in vivo at 100 µmol/kg
1,COc1ccc(/C=N/N(C)C(=O)c2ccc3c(c2)OCO3)cc1OC,62%
2,COc1ccc(/C=N/N(C)c2ncnc3ccccc23)cc1OC,47%

# Tested on: not listed separately
# Experiment: Inhibition of PDE6 at 10 uM
# Conditions: not given
row,SMILES,inhibition
1,COc1ccc(/C=N/N(C)C(=O)c2ccc3c(c2)OCO3)cc1OC,0.6%

# Tested on: Mus musculus
# Experiment: Antiinflammatory activity in A/J mouse assessed as inhibition of LPS-induced airway resistance provoked by methacholine at 3 mg/kg, po administered 1 hr prior to LPS-challenge measured after 18 hrs relative to vehicle-treated control
# Assay type: functional
# Conditions: not given
row,SMILES,inhibition in vivo at 3 mg/kg
1,COc1ccc([C@]2(C#N)CC[C@@H](C(=O)O)CC2)cc1OC1CCCC1 [CILOMILAST],93%

# Species on record: Bos taurus
# Experiment: Inhibition of bovine PDE1 using [3H]cAMP as substrate at 10 uM
# Conditions: not given
row,SMILES,inhibition
1,COc1ccc(/C=N/N(C)C(=O)c2ccc3c(c2)OCO3)cc1OC,0%

# Species on record: Bos taurus
# Experiment: Inhibition of bovine PDE3 using [3H]cAMP as substrate at 10 uM
# Conditions: not given
row,SMILES,inhibition
1,COc1ccc(/C=N/N(C)C(=O)c2ccc3c(c2)OCO3)cc1OC,19.4%

# Tested on: Mus musculus
# Experiment: Antiinflammatory activity in A/J mouse assessed as inhibition of neutrophil accumulation in bronchoalveolar space at 3 mg/kg, po administered 1 hr prior to LPS-challenge measured after 18 hrs relative to vehicle-treated control
# Assay type: functional
# Conditions: Lung
row,SMILES,inhibition in vivo at 3 mg/kg
1,COc1ccc([C@]2(C#N)CC[C@@H](C(=O)O)CC2)cc1OC1CCCC1 [CILOMILAST],43%

# Tested on: not listed separately
# Experiment: Inhibition of bovine PDE4 using [3H]cAMP as substrate
# Set-up: species or system Bos taurus
# Conditions: not given
row,SMILES,IC50
1,COc1ccc(C2=NNC(=O)c3ccccc3C2)cc1OC,5200 nM
2,COc1ccc(C2=NN(C)C(=O)c3ccccc3C2)cc1OC,7300 nM
3,COc1ccc(/C=N/N(C)C(=O)c2ccc3c(c2)OCO3)cc1OC,110 nM
4,COc1ccc(/C=N/N(C)c2ncnc3ccccc23)cc1OC,190 nM
5,COc1ccc(-c2nn(C(=O)c3ccccc3)c3ccccc23)cc1OC,4100 nM

# Tested on: Mus musculus
# Experiment: Antiinflammatory activity in A/J mouse lung assessed as inhibition of LPS-induced TNFalpha production at 100 umol/kg, po administered 1 hr prior to LPS-challenge measured after 18 hrs relative to vehicle-treated control
# Assay type: functional
# Conditions: not given
row,SMILES,inhibition in vivo at 100 µmol/kg
1,COc1ccc(/C=N/N(C)C(=O)c2ccc3c(c2)OCO3)cc1OC,80%
2,COc1ccc(/C=N/N(C)c2ncnc3ccccc23)cc1OC,70%

# Tested on: Mus musculus
# Experiment: Antiinflammatory activity in A/J mouse lung assessed as inhibition of LPS-induced IL6 production at 100 umol/kg, po administered 1 hr prior to LPS-challenge measured after 18 hrs relative to vehicle-treated control
# Assay type: functional
# Conditions: not given
row,SMILES,inhibition in vivo at 100 µmol/kg
1,COc1ccc(/C=N/N(C)C(=O)c2ccc3c(c2)OCO3)cc1OC,92%
2,COc1ccc(/C=N/N(C)c2ncnc3ccccc23)cc1OC,86%

# Tested on: PBMC
# Experiment: Antiinflammatory activity in human PBMC assessed as inhibition of LPS-induced TNFalpha production after 24 hrs by ELISA
# Assay type: functional, cell-based
# Conditions: not given
row,SMILES,EC50
1,COc1ccc(/C=N/N(C)C(=O)c2ccc3c(c2)OCO3)cc1OC,540 nM
2,COc1ccc(/C=N/N(C)c2ncnc3ccccc23)cc1OC,1300 nM

# Tested on: Mus musculus
# Experiment: Antiinflammatory activity in A/J mouse assessed as inhibition of LPS-induced airway elastance provoked by methacholine at 100 umol/kg, po administered 1 hr prior to LPS-challenge measured after 18 hrs relative to vehicle-treated control
# Assay type: functional
# Conditions: not given
row,SMILES,inhibition in vivo at 100 µmol/kg
1,COc1ccc(/C=N/N(C)C(=O)c2ccc3c(c2)OCO3)cc1OC,64%
2,COc1ccc(/C=N/N(C)c2ncnc3ccccc23)cc1OC,66%

# Species on record: Bos taurus
# Experiment: Inhibition of bovine PDE4 using [3H]cAMP as substrate at 10 uM
# Conditions: not given
# Summary of the method: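 Enzyme was PDE4 isolated from the media layer of bovine aorta, run in the two-step activity assay at 1 μM cAMP.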
row,SMILES,inhibition
1,COc1ccc(C(=O)N(C)/N=C/c2ccc3c(c2)OCO3)cc1OC,19.8%
2,COc1ccc(C(=O)N/N=C/c2ccc3c(c2)OCO3)cc1OC,10.5%
3,COc1ccc(C2=NNC(=O)c3ccccc3C2)cc1OC,78.8%
4,COc1ccc(C2=NN(C)C(=O)c3ccccc3C2)cc1OC,76.5%
5,COc1ccc(/C=N/N(C)C(=O)c2ccc3c(c2)OCO3)cc1OC,96.3%
6,COc1ccc(/C=N/N(C)c2ncnc3ccccc23)cc1OC,98%
7,COc1ccc(-c2nn(C(=O)c3ccccc3)c3ccccc23)cc1OC,81.2%

# Tested on: Mus musculus
# Experiment: Antiinflammatory activity in A/J mouse assessed as inhibition of neutrophil accumulation in bronchoalveolar space at 100 umol/kg, po administered 1 hr prior to LPS-challenge measured after 18 hrs relative to vehicle-treated control
# Assay type: functional
# Conditions: Lung
row,SMILES,inhibition in vivo at 100 µmol/kg
1,COc1ccc(/C=N/N(C)C(=O)c2ccc3c(c2)OCO3)cc1OC,67%
2,COc1ccc(/C=N/N(C)c2ncnc3ccccc23)cc1OC,49%

# Tested on: Mus musculus
# Experiment: Antiinflammatory activity in A/J mouse assessed as inhibition of LPS-induced airway resistance provoked by methacholine at 100 umol/kg, po administered 1 hr prior to LPS-challenge measured after 18 hrs relative to vehicle-treated control
# Assay type: functional
# Conditions: not given
row,SMILES,inhibition in vivo at 100 µmol/kg
1,COc1ccc(/C=N/N(C)C(=O)c2ccc3c(c2)OCO3)cc1OC,56%
2,COc1ccc(/C=N/N(C)c2ncnc3ccccc23)cc1OC,82%

# Species on record: Bos taurus
# Experiment: Inhibition of bovine PDE5 using […] as substrate at 10 uM
# Conditions: not given
row,SMILES,inhibition
1,COc1ccc(/C=N/N(C)C(=O)c2ccc3c(c2)OCO3)cc1OC,5.1%
